# Reference: ChEMBL document CHEMBL4411269, “Required Immunoproteasome Subunit Inhibition Profile for Anti-Inflammatory Efficacy and Clinical Candidate KZR-616 ((2 S,3 R)- N-(( S)-3-(Cyclopent-1-en-1-yl)-1-(( R)-2-methyloxiran-2-yl)-1-oxopropan-2-yl)-3-hydroxy-3-(4-methoxyphenyl)-2-(( S)-2-(2-morpholinoacetamido)propanamido)propenamide)” (J Med Chem, 2018)
# Legend:
# [1] = Half life in Sprague-Dawley rat at 2 to 9 mg/kg, iv administered as bolus dose by LC/MS-MS analysis; assay type: ADME, organism-based; conditions: in vivo
# [2] = target: T1, Proteasome subunit beta type-5 (Mus musculus, UniProt O55234); test: Inhibition of 20S proteosome beta 5 in mouse A20 cells by ELISA; assay type: cell-based
# T1 sequence (O55234 whole entry): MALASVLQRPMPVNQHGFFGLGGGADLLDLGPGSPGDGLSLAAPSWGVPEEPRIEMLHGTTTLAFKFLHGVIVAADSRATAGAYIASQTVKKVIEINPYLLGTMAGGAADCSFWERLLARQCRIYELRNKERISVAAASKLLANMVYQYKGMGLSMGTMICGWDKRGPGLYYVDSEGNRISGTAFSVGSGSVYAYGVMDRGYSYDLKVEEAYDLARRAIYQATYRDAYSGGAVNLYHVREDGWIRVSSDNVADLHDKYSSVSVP
# [3] = target: T2, Proteasome subunit beta type-8 (Mus musculus, UniProt P28063); test: Inhibition of LMP7 in mouse A20 cells by ELISA; assay type: cell-based
# T2 sequence (P28063 whole entry): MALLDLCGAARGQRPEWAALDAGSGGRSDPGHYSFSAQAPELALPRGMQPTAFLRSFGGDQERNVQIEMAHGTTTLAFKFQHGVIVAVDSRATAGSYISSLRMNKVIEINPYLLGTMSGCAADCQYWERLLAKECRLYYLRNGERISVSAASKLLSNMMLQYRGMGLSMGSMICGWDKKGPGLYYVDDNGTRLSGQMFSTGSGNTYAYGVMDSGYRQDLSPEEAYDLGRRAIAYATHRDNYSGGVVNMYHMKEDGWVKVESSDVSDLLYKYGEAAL
# Method in brief: (§1)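 Mouse A20 B-cell lymphoma cell lysate (1 mg/mL, hypotonic 20 mM Tris pH 8, 5 mM EDTA) treated with serially diluted compound for 1 h at 25 °C. Then 5 μM biotinylated active-site probe for 2 h at 25 °C, guanidine denaturation and streptavidin bead capture. Subunit-specific antibody and HRP chemiluminescence, signal normalized to protein, IC50 from percent activity versus DMSO controls.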
# [4] = target: T3, Proteasome subunit beta type-9 (Homo sapiens, UniProt P28065); test: Inhibition of LMP2 in human MOLT4 cells by ELISA; assay type: cell-based
# T3 sequence (P28065 whole entry): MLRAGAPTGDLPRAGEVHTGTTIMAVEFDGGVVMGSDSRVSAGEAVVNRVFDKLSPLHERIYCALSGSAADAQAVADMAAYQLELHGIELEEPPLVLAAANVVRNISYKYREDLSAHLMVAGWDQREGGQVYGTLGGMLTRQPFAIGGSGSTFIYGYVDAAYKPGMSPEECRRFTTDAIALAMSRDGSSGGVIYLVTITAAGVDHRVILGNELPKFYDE
# [5] = target: T4, Proteasome subunit beta type-8 (Homo sapiens, UniProt P28062); test: Inhibition of LMP7 in human MOLT4 cells by ELISA; assay type: cell-based
# T4 sequence (P28062 whole entry): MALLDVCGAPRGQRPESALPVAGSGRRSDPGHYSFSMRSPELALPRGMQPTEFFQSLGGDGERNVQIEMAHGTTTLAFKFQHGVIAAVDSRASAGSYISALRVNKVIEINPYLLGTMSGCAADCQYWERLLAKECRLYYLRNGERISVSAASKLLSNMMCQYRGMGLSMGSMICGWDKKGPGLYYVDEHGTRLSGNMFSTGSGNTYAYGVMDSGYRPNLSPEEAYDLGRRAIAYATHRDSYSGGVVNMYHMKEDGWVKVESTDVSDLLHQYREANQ
# [6] = Solubility of the compound in phosphate buffer at pH 7.2 at 10 mg/ml after 24 hrs by HPLC-UV method; assay type: physicochemical
# Method in brief: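 Compound shaken at a target 10 mg/mL in 50 mM potassium phosphate buffer for 24 h at 25 °C, then centrifuged at 15 000 rpm for 15 min. Supernatant diluted 100-fold in DMSO and quantified by HPLC-UV (220/254/280 nm) against a three-level DMSO standard curve, in duplicate.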
# [7] = target: T5, Proteasome subunit beta type-10 (Homo sapiens, UniProt P40306); test: Inhibition of MECL1 in human MOLT4 cells by ELISA; assay type: cell-based
# T5 sequence (P40306 whole entry): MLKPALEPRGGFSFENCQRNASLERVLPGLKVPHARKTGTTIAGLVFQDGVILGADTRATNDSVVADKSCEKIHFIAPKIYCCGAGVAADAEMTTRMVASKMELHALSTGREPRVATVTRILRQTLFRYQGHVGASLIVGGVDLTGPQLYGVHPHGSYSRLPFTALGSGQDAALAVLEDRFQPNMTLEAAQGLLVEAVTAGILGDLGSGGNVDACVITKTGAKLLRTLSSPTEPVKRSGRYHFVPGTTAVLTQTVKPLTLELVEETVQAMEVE
# [8] = target: T6, Proteasome Macropain subunit MB1 (Homo sapiens, UniProt P28074); test: Inhibition of 20S proteosome beta 5 in human MOLT4 cells by ELISA; assay type: cell-based
# T6 sequence (P28074 whole entry): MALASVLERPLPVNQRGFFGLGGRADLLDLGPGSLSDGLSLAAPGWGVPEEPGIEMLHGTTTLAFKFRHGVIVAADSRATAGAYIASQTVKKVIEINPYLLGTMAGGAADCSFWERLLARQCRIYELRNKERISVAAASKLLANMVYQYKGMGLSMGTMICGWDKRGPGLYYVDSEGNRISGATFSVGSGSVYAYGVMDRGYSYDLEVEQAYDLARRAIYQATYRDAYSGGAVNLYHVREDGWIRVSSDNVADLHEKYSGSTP
# [9] = target: T7, Proteasome subunit beta type-9 (Mus musculus, UniProt P28076); test: Inhibition of LMP2 in mouse A20 cells by ELISA; assay type: cell-based; method in brief: as §1
# T7 sequence (P28076 whole entry): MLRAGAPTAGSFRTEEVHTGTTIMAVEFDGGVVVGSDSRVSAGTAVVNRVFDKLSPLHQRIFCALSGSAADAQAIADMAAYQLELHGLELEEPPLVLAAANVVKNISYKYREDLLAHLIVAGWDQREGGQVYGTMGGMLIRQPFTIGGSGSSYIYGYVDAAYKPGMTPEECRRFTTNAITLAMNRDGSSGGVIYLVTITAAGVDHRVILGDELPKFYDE
# [10] = target: Proteasome subunit beta type-2 (Mus musculus, UniProt Q9R1P3); test: Inhibition of 20S proteosome beta 2 in mouse A20 cells by ELISA; assay type: cell-based
# [11] = target: T8, Proteasome subunit beta type-10 (Mus musculus, UniProt O35955); test: Inhibition of MECL1 in mouse A20 cells by ELISA; assay type: cell-based; method in brief: as §1
# T8 sequence (O35955 whole entry): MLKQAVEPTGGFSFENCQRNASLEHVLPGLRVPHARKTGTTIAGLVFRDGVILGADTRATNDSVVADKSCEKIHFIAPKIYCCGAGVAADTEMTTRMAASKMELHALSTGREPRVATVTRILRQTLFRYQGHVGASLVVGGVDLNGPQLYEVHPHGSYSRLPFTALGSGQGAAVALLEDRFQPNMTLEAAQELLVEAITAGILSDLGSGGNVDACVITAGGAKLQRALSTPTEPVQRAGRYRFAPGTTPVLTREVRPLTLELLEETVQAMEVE
# Proteasome subunit beta type-2, sequence (Q9R1P3 whole entry): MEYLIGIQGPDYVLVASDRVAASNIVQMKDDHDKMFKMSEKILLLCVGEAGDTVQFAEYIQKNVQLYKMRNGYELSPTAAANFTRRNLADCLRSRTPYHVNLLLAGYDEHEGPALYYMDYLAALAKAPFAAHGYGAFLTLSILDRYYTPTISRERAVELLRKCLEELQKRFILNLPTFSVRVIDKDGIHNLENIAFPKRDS
half-life [1] [min],IC50 [2] [nM],IC50 [3] [nM],IC50 [4] [nM],IC50 [5] [nM],solubility at 24 h [6] [µg/mL],IC50 [7] [nM],IC50 [8] [nM],IC50 [9] [nM],IC50 [10] [nM],IC50 [11] [nM],SMILES
< 15,–,–,–,–,–,–,–,–,–,–,CC(C)C[C@H](NC(=O)[C@H](CCc1ccccc1)NC(=O)CN1CCOCC1)C(=O)N[C@@H](Cc1ccccc1)C(=O)N[C@@H](CC(C)C)C(=O)[C@@]1(C)CO1 [CARFILZOMIB]
–,507,262,3530,23,240,> 25000,782,–,–,–,COc1ccc(C[C@H](NC(=O)[C@@H](C)NC(=O)[C@H]2CC[C@H](O)CC2)C(=O)N[C@@H](Cc2ccccc2)C(=O)[C@@]2(C)CO2)cc1
–,38,56,415,49,–,97,39,415,141,159,CC(C)C[C@H](NC(=O)CN1CCCCCC1)C(=O)N[C@@H](Cc1ccccc1)C(=O)N[C@@H](Cc1ccccc1)C(=O)[C@@]1(C)CO1
–,2340,764,–,76,1.4,–,3620,–,–,–,COc1ccc(C[C@H](NC(=O)[C@@H](C)NC(=O)C2=C(C)c3ccccc3C2)C(=O)N[C@@H](Cc2ccccc2)C(=O)[C@@]2(C)CO2)cc1
–,1360,573,2210,39,0.75,> 25000,1670,4780,–,–,CC1=C(C(=O)N[C@H](C)C(=O)N[C@@H](Cc2c[nH]c3ccccc23)C(=O)N[C@@H](Cc2ccccc2)C(=O)[C@@]2(C)CO2)Cc2ccccc21
